Assay results reported in ChEMBL document CHEMBL3734648, “The synthesis of indolo[2,3-b]quinoline derivatives with a guanidine group: highly selective cytotoxic agents” (Eur J Med Chem, 2015).
pEC50, pIC50: −log10 of the molar value. Activity calls are given as the source filed them. No cut-off for these calls is given here.

How the values were obtained:
[1] = system: erythrocytes (Homo sapiens); assay: Hemolytic activity in human erythrocytes after 30 mins by spectrophotometry
[2] = Induction of DNA intercalation (unknown origin) after 24 hrs by methyl green dye displacement assay
Summary of the method: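 Compound displaces methyl green from a DNA/methyl green complex. IC50 is the concentration giving a 50% decrease in the initial absorbance of the DNA/methyl green solution. Mean ± SD, n = 3–5.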

LoVo = assay: Antiproliferative activity against human LoVo cells after 72 hrs by sulforhodamine B assay; assay type: functional, cell-based
A549 [3] = assay: Antiproliferative activity against human A549 cells after 72 hrs by sulforhodamine B assay; assay type: functional, cell-based; details: A549, 72 h
BALB/3T3 = assay: Cytotoxicity against mouse BALB/3T3 cells assessed as cell viability after 1 hr by sulforhodamine B assay; assay type: cell-based; details: BALB/3T3, 1 h
KB [4] = assay: Antiproliferative activity against human KB cells after 72 hrs by sulforhodamine B assay; assay type: functional, cell-based
MCF7 [5] = assay: Antiproliferative activity against human MCF7 cells after 72 hrs by sulforhodamine B assay; assay type: functional, cell-based; details: MCF7, 72 h
Candida albicans = assay: Inhibition of biofilm formation of Candida albicans assessed as reduction in cell viability of biofilm after 24 hrs by XTT staining based spectrophotometry; assay type: functional; details: read-out: ED50 (the source's name)
Summary of the method: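 Candida albicans biofilms grown in vitro in 96-well plates, then exposed to compounds, and biofilm cell viability determined. ED50 reported as mean ± SD, n = 3.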

[6] = Hemolytic activity in human RBC after 30 mins by spectrophotometry; assay type: ADME, cell-based, Erythrocyte; details: for Activity: erythrocyte, 0.5 h; for HC50 at 0.5 h: human red blood cells
Summary of the method: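 Human red blood cells incubated with compound over 10^-6 to 5×10^-4 M for 30 min at 37 °C. HC50 taken as the concentration lysing 50% of cells. Mean ± SD of three individual determinations.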

KB [7] = assay: Induction of cell cycle arrest in human KB cells assessed as accumulation at S phase at 0.25 uM after 72 hrs by propidium iodide staining based flow cytometry (reference value: 32.1 +/- 5.4%); assay type: functional
Summary of the method: (§1)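 KB cells exposed for 72 h at […]. Cell-cycle phase distribution (G0/G1, S, G2/M) given as mean ± SD from independent experiments. Treated cells compared with control cells by Mann–Whitney U test, significance at p ≤ 0.05.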

KB [8] = assay: Induction of apoptosis in human KB cells assessed as live cells at 1 uM after 72 hrs by Annexin V/propidium iodide staining-based flow cytometry (reference value: 91.3 +/- 3.1 %); assay type: functional
Summary of the method: (§2)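 Apoptosis and necrosis in KB cells after 72 h exposure at 1.0 or 0.5. Staining with annexin V (AV) and propidium iodide (PI). Cells scored as live (AV−/PI−), apoptotic (AV+/PI−) or necrotic (AV+/PI+). Values as mean ± SD, compared with control cells at p ≤ 0.05.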

KB [9] = assay: Induction of apoptosis in human KB cells assessed as necrotic cells at 0.5 uM after 72 hrs by Annexin V/propidium iodide staining-based flow cytometry (reference value: 3.9 +/- 0.8 %); assay type: functional
Summary of the method: as §2

MCF7 [10] = assay: Selectivity index, ratio of IC50 for mouse BALB/3T3 cells to IC50 for human MCF7 cells; assay type: functional
KB [11] = assay: Induction of apoptosis in human KB cells assessed as induction of caspase-3/7 activity at 0.5 uM after 72 hrs by Ac-DEVD-ACC-based fluorescence assay; assay type: functional, cell-based
Summary of the method: (§3)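 KB cells treated for 72 h at 1.0 or 0.5. Caspase-3/7 activity measured by an enzymatic assay, normalized to protein content and expressed relative to untreated control. Significance versus control at p ≤ 0.05.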

KB [12] = assay: Induction of apoptosis in human KB cells assessed as necrotic cells at 1 uM after 72 hrs by Annexin V/propidium iodide staining-based flow cytometry (reference value: 3.9 +/- 0.8 %); assay type: functional
Summary of the method: as §2

KB [13] = assay: Induction of cell cycle arrest in human KB cells assessed as accumulation at G0/G1 phase at 0.5 uM after 72 hrs by propidium iodide staining based flow cytometry (reference value: 53.2 +/- 5.8%); assay type: functional
Summary of the method: as §1

KB [14] = assay: Induction of apoptosis in human KB cells assessed as induction of caspase-3/7 activity at 1 uM after 72 hrs by Ac-DEVD-ACC-based fluorescence assay relative to control; assay type: functional
Summary of the method: as §3

A549 [15] = assay: Selectivity index, ratio of IC50 for mouse BALB/3T3 cells to IC50 for human A549 cells; assay type: functional
KB [16] = assay: Induction of cell cycle arrest in human KB cells assessed as accumulation at S phase at 0.5 uM after 72 hrs by propidium iodide staining based flow cytometry (reference value: 32.1 +/- 5.4%); assay type: functional
Summary of the method: as §1

KB [17] = assay: Induction of apoptosis in human KB cells assessed as apoptotic cells at 1 uM after 72 hrs by Annexin V/propidium iodide staining-based flow cytometry (reference value: 4.8 +/- 2.4 %); assay type: functional
Summary of the method: as §2

KB [18] = assay: Induction of cell cycle arrest in human KB cells assessed as accumulation at G0/G1 phase at 1 uM after 72 hrs by propidium iodide staining based flow cytometry (reference value: 53.2 +/- 5.8%); assay type: functional
Summary of the method: as §1

KB [19] = assay: Induction of apoptosis in human KB cells assessed as live cells at 0.5 uM after 72 hrs by Annexin V/propidium iodide staining-based flow cytometry (reference value: 91.3 +/- 3.1 %); assay type: functional
Summary of the method: as §2

KB [20] = assay: Induction of cell cycle arrest in human KB cells assessed as accumulation at G2/M phase at 0.25 uM after 72 hrs by propidium iodide staining based flow cytometry (reference value: 14.7 +/- 1.1 %); assay type: functional
Summary of the method: as §1

KB [21] = assay: Induction of cell cycle arrest in human KB cells assessed as accumulation at G2/M phase at 1 uM after 72 hrs by propidium iodide staining based flow cytometry (reference value: 14.7 +/- 1.1 %); assay type: functional
Summary of the method: as §1

KB [22] = assay: Induction of apoptosis in human KB cells assessed as apoptotic cells at 0.5 uM after 72 hrs by Annexin V/propidium iodide staining-based flow cytometry (reference value: 4.8 +/- 2.4 %); assay type: functional
Summary of the method: as §2

KB [23] = assay: Induction of cell cycle arrest in human KB cells assessed as accumulation at S phase at 1 uM after 72 hrs by propidium iodide staining based flow cytometry (reference value: 32.1 +/- 5.4%); assay type: functional
Summary of the method: as §1

KB [24] = assay: Induction of mitochondrial membrane potential loss in human KB cells at 0.5 to 1 uM after 72 hrs by JC-1 staining based flow cytometric analysis; assay type: functional
Summary of the method: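 Mitochondrial membrane potential of KB cells read after 72 h exposure at 1.0 and 0.5. Fraction of cells with reduced potential compared with control cells, significance at p ≤ 0.05.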

KB [25] = assay: Induction of cell cycle arrest in human KB cells assessed as accumulation at G2/M phase at 0.5 uM after 72 hrs by propidium iodide staining based flow cytometry (reference value: 14.7 +/- 1.1 %); assay type: functional
Summary of the method: as §1

KB [26] = assay: Induction of cell cycle arrest in human KB cells assessed as accumulation at G0/G1 phase at 0.25 uM after 72 hrs by propidium iodide staining based flow cytometry (reference value: 53.2 +/- 5.8%); assay type: functional
Summary of the method: as §1

Row | Structure (SMILES) | pIC50 [2] | pIC50 (LoVo) | pIC50 (A549 [3]) | pIC50 (BALB/3T3) | pIC50 (KB [4]) | pIC50 (MCF7 [5]) | pEC50 (Candida albicans) | also measured
1 | Cc1c2c3ccccc3nc-2n(C)c2ccccc12 | 3.44 |  |  |  |  |  |  | HC50 at 0.5 h [1]: 120 µM
2 | Cc1c2c3cc(NC(=O)[C@@H]4CCCN4C(=N)N)ccc3nc-2n(C)c2ccccc12 |  | 5.11 | 4.96 | 4.50 | 4.81 | 5.11 |  | 
3 | CCOc1ccc(-c2nc3ccc(-c4nc5ccc(N6CCN(C)CC6)cc5[nH]4)cc3[nH]2)cc1 | 4.92 |  |  |  |  |  |  | 
4 | Cc1c2ccccc2nc2c1c1cc(N)ccc1n2CCN(C)C | 3.90 | 7.11 | 6.06 | 6.25 | 6.07 | 6.48 | 4.47 | 
5 | Cc1c2ccccc2nc2c1c1cc(NC(=O)[C@@H]3CCCN3)ccc1n2CCN(C)C | 4.37 | 7.22 | 6.57 | 6.44 | 6.42 | 6.49 | 4.59 | 
6 | Cc1c2ccccc2nc2c1c1cc(NC(=O)[C@@H]3CCCN3C(=N)N)ccc1n2CCN(C)C |  | 5.08 | 5.21 | 4.87 | 5.13 | 5.69 |  | 
7 | Cc1c2ccccc2nc2c1c1cc(NC(=O)CN)ccc1n2CCN(C)C.Cl.Cl.Cl | 4.10 | 7.05 | 6.13 | 6.21 | 5.95 | 6.12 | 4.13 | Activity [6]: Dose-dependent effect; HC50 at 0.5 h [6]: 80.3 µM
8 | Cc1c2c3cc(NC(=N)N)ccc3nc-2n(C)c2ccccc12.Cl.Cl | 4.15 | 4.11 | 6.85 | 4.18 | 6.06 | 7.22 | 3.71 | Activity (KB [7]): 35.3%; Activity (KB [8]): 62.1%; Activity (KB [9]): 8.2%; Ratio IC50 (MCF7 [10]): 600; Activity (KB [11]): Active; Activity (KB [12]): 12.2%; Activity (KB [13]): 29.2%; fold change (FC) (KB [14]): 5; Ratio IC50 (A549 [15]): 600; Activity (KB [16]): 39.8%; Activity (KB [17]): 25.7%; Activity (KB [18]): 32.8%; Activity (KB [19]): 41.1%; Activity (KB [20]): 25.3%; Activity (KB [21]): 18.6%; Activity (KB [22]): 43.7%; Activity (KB [23]): 48.6%; Activity (KB [24]): 11%; Activity (KB [25]): 31%; Activity (KB [26]): 39.5%
9 | Cc1c2c3cc(N)ccc3nc-2n(C)c2ccccc12 | 3.82 | 7.15 | 6.80 | 6.27 | 6.14 | 6.28 | 4.39 | 
10 | Cc1c2c3cc(NC(=O)CNC(=N)N)ccc3nc-2n(C)c2ccccc12.Cl.Cl.Cl | 4.39 | 6.08 | 5.74 | 5.35 | 5.41 | 5.32 | 5.38 | Activity [6]: Dose-dependent effect; HC50 at 0.5 h [6]: 192 µM
11 | Cc1c2ccccc2nc2c1c1cc(NC(=O)CNC(=N)N)ccc1n2CCN(C)C |  | 6.09 | 5.71 | 5.45 | 5.91 | 5.64 |  | 
12 | Cc1c2ccccc2nc2c1c1cc(NC(=N)N)ccc1n2CCN(C)C.Cl.Cl.Cl.Cl | 4.00 | 5.03 | 5.49 | 4.52 | 6.06 | 6.09 | 3.54 | Activity (KB [7]): 31.1%; Activity (KB [8]): 68.1%; Activity (KB [9]): 5.9%; Activity (KB [12]): 7.5%; Activity (KB [13]): 43.8%; fold change (FC) (KB [14]): 2; Activity (KB [16]): 31.6%; Activity (KB [17]): 24.4%; Activity (KB [18]): 33.4%; Activity (KB [19]): 61.5%; Activity (KB [20]): 17.3%; Activity (KB [21]): 19.6%; Activity (KB [22]): 32.5%; Activity (KB [23]): 46.9%; Activity (KB [24]): 11%; Activity (KB [25]): 24.6%; Activity (KB [26]): 51.6%
